Tests used:
[1] = biological target: 72 kDa type IV collagenase (Homo sapiens, UniProt P08253); assay: Inhibition of recombinant human MMP-2 assessed as substrate cleavage after 20 hrs by fluorescence assay
Summary of the method: (§1)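 Enzyme inhibition IC50s derived from at least six measurements, standard errors normally <5% within an assay; a standard compound run to keep assay-to-assay variability within twofold.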

[2] = biological target: Matrix metalloproteinase-14 (Homo sapiens, UniProt P50281); assay: Inhibition of recombinant human MMP-14 assessed as substrate cleavage after 20 hrs by fluorescence assay; summary of the method: as §1
Interstitial collagenase = biological target: T1, Interstitial collagenase (Homo sapiens, UniProt P03956); assay: Inhibition of recombinant human MMP-1 assessed as substrate cleavage after 20 hrs by fluorescence assay; summary of the method: as §1
T1 sequence (P03956 whole entry): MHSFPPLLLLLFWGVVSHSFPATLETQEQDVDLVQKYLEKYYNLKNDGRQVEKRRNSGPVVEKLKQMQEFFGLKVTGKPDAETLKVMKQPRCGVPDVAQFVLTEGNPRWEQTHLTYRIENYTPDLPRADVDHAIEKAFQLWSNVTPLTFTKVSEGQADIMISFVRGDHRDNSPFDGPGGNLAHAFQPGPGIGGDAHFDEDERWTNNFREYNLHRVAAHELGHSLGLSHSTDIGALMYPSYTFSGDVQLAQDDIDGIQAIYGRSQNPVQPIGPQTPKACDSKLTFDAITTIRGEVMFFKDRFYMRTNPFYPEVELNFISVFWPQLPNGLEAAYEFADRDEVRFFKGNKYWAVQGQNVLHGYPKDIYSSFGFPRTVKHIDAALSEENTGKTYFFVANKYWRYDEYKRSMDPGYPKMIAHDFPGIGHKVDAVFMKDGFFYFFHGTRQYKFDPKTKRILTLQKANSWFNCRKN

Collagenase 3 [3] = biological target: T2, Collagenase 3 (Homo sapiens, UniProt P45452); assay: Inhibition of recombinant human MMP-13 assessed as substrate cleavage after 20 hrs by fluorescence assay; summary of the method: as §1
[4] = biological target: T3, A disintegrin and metalloproteinase with thrombospondin motifs 5 (Homo sapiens, UniProt Q9UNA0); assay: Inhibition of ADAMTS-5 assessed as substrate cleavage after 16 hrs by fluorescence assay; summary of the method: as §1
T3 sequence (Q9UNA0 whole entry): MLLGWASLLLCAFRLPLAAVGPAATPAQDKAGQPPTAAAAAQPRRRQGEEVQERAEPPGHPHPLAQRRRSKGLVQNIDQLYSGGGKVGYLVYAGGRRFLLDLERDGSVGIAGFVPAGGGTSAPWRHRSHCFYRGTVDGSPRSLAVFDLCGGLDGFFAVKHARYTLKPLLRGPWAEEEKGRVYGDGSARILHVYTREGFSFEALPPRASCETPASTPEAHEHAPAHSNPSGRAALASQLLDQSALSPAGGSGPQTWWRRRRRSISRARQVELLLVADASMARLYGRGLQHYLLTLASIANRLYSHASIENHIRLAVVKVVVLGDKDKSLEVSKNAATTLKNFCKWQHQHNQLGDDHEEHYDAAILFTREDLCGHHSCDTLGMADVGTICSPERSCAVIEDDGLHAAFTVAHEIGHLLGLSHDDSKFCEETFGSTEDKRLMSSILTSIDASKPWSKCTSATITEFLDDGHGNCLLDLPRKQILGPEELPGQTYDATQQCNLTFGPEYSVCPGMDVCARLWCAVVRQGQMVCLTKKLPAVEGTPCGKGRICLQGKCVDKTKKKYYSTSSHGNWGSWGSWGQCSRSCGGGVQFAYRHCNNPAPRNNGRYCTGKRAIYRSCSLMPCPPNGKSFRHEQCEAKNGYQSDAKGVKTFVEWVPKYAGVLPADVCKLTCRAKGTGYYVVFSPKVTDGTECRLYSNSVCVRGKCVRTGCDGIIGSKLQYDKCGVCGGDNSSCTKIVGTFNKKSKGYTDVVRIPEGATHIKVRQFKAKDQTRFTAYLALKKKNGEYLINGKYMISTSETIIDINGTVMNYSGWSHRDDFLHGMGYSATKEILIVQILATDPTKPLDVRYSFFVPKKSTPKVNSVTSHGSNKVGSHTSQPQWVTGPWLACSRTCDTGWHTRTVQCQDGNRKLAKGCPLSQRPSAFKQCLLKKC

[5] = biological target: T4, A disintegrin and metalloproteinase with thrombospondin motifs 4 (Homo sapiens, UniProt O75173); assay: Inhibition of ADAMTS-4 assessed as substrate cleavage after 16 hrs by fluorescence assay; summary of the method: as §1
T4 sequence (O75173 whole entry): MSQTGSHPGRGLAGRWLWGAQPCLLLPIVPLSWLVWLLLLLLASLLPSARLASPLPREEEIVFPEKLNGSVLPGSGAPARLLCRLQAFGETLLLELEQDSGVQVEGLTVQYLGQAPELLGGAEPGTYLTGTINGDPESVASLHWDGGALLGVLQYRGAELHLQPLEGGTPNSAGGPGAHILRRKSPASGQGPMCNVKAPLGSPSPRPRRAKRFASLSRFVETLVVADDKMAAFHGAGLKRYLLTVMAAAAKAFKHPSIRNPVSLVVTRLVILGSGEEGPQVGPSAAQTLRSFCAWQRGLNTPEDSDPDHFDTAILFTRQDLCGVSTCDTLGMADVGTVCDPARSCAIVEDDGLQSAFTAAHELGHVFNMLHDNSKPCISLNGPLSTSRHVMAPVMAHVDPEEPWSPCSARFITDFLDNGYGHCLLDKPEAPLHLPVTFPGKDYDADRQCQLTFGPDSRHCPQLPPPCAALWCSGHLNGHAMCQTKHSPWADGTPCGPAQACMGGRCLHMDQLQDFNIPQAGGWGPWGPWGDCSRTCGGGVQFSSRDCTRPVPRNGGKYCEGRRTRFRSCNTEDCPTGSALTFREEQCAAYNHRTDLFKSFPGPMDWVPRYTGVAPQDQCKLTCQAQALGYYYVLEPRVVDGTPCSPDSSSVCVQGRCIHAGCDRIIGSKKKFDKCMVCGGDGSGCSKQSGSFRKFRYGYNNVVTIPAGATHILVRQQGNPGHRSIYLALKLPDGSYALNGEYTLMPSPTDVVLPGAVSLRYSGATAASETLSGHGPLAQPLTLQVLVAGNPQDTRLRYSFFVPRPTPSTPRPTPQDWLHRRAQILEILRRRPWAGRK

[6] = Intrinsic clearance in human liver microsomes; format: ADME, Microsome
Summary of the method: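 Human liver microsome metabolism; intrinsic clearance expressed as μL/min/mg, reported as mean of eight separate experiments.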

Cytochrome P450 3A4 = Cytochrome P450 3A4 (Homo sapiens, UniProt P08684); assay: Inhibition of CYP3A4; format: ADME
Summary of the method: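 Inhibition of cytochrome P450 isoforms 1A2, 2C9, 2C19, 2D6 and 3A4, reported as pIC50.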

[7] = biological target: Matrix metalloproteinase-9 (Homo sapiens, UniProt P14780); assay: Inhibition of recombinant human MMP-9 assessed as substrate cleavage after 20 hrs by fluorescence assay; summary of the method: as §1
[8] = Volume of distribution at steady state in rat at 2 mg/kg, iv; format: ADME, organism-based; set-up: dose 2 mg/kg, route intravenous; conditions: in vivo, read-out: Vdss
Summary of the method: (§2)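 Rat iv PK: 2 mg/kg iv, n = 2 animals; clearance, half-life and Vdss determined.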

[9] = Clearance in rat at 2 mg/kg, iv; format: ADME, organism-based; set-up: dose 2 mg/kg, route intravenous; conditions: in vivo; summary of the method: as §2
[10] = Half life in rat at 2 mg/kg, iv; format: ADME, organism-based; set-up: dose 2 mg/kg, route intravenous; conditions: in vivo; summary of the method: as §2
Collagenase 3 [11] = biological target: T2, Collagenase 3; assay: Inhibition of recombinant human MMP-13 assessed as substrate cleavage at 15 uM after 20 hrs by fluorescence assay

Chain of Cytochrome P450 3A4 (P08684 whole entry, canonical isoform): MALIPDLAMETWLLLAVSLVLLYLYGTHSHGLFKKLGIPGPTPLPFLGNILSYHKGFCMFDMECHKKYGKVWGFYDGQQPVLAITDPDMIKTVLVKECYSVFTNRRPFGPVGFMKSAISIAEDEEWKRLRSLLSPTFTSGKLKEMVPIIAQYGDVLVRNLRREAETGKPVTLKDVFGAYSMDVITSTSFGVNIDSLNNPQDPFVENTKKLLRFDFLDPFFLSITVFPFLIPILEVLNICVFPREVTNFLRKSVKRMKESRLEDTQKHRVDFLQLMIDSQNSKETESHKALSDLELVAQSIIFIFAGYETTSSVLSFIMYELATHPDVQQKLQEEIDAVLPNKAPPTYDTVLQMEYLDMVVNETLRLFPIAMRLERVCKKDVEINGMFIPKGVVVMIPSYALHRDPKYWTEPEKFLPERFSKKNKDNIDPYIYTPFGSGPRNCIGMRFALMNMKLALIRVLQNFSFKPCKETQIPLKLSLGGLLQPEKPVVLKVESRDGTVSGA
Chain of Matrix metalloproteinase-9 (P14780 whole entry): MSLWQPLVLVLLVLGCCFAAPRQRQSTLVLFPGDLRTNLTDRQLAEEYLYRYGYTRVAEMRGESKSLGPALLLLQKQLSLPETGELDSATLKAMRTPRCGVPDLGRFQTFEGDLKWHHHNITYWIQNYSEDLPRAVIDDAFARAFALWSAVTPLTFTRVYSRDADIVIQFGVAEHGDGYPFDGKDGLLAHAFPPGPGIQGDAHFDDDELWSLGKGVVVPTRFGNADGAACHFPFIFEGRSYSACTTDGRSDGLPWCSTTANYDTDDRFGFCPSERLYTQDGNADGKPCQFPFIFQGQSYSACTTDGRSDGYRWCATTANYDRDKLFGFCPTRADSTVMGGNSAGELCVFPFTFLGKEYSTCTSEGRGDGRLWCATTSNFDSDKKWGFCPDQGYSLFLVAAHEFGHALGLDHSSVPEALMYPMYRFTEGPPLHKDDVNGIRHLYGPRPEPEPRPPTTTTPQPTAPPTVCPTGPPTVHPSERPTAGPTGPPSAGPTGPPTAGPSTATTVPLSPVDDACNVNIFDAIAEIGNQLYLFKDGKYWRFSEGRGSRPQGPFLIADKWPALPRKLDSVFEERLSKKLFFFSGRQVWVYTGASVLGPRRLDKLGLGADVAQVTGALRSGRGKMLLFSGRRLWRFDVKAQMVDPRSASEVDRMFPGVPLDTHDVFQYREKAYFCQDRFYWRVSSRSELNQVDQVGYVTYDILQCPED
Chain of 72 kDa type IV collagenase (P08253 whole entry): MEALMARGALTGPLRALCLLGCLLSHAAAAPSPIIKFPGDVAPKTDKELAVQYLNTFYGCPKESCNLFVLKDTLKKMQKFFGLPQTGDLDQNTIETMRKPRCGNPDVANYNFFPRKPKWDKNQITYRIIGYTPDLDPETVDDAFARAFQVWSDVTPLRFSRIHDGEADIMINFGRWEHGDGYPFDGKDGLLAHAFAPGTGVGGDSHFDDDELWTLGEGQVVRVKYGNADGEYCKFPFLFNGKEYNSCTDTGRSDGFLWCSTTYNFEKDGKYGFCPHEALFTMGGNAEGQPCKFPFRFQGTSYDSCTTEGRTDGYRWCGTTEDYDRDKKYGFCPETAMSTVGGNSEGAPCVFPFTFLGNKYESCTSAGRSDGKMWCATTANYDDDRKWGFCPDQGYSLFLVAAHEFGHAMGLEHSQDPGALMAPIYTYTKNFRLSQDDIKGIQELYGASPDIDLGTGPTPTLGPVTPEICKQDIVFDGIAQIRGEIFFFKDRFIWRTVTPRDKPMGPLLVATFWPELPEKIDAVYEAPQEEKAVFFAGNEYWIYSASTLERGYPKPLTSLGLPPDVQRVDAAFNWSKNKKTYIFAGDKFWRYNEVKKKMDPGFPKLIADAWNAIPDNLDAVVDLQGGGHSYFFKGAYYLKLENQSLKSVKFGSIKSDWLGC

Row | SMILES | IC50 [1] [µM] | IC50 [2] [µM] | IC50 (Interstitial collagenase) [µM] | IC50 (Collagenase 3 [3]) [µM] | IC50 [4] [µM] | IC50 [5] [µM] | microsomal CLint [6] [µL/min/mg] | IC50 (Cytochrome P450 3A4) [µM] | IC50 [7] [µM] | Vd [8] [L/kg] | clearance [9] [mL/min/kg] | half-life [10] [h] | inhibition (Collagenase 3 [11]) [%]
1 | Cc1noc(C)c1CCC1CCN(S(=O)(=O)CC2(N(O)C=O)CCN(C)CC2)CC1 | > 10 | > 10 | > 10 | > 10 | 1.2 | 0.019 | < 2 | > 10 | > 10 | – | – | – | –
2 | Cc1noc(C)c1CCC1CCN(S(=O)(=O)CC2(N(O)C=O)CCC(F)(F)CC2)CC1 | > 10 | > 10 | > 10 | > 10 | 0.41 | 0.02 | 13 | > 10 | > 10 | – | – | – | –
3 | Cc1cc(CCC2CCN(S(=O)(=O)CC3(N(O)C=O)CCOCC3)CC2)c(C)cn1 | 61 | > 100 | > 10 | 46 | 3.4 | 0.018 | 4.3 | – | > 100 | 2 | 20 | 4 | –
4 | O=CN(O)C1(CS(=O)(=O)N2CCN(c3ccc(F)cc3)CC2)CCOCC1 | – | – | – | – | – | 0.021 | – | > 10 | – | – | – | – | 97
5 | Cc1noc(C)c1CCC1CCN(S(=O)(=O)CC2(N(O)C=O)CCS(=O)(=O)CC2)CC1 | > 10 | > 10 | > 10 | > 10 | 0.27 | 0.016 | 4.9 | > 10 | > 10 | – | – | – | –
6 | O=CN(O)C1(CS(=O)(=O)N2CCN(c3ccc(F)cc3)CC2)CCC1 | – | – | – | – | – | 0.091 | – | 1.9 | – | – | – | – | 81

The next compounds have a lower IC50 [5] than those just listed; values first:

Row | IC50 [1] [µM] | IC50 [2] [µM] | IC50 (Interstitial collagenase) [µM] | IC50 (Collagenase 3 [3]) [µM] | IC50 [4] [µM] | IC50 [5] [µM] | microsomal CLint [6] [µL/min/mg] | IC50 (Cytochrome P450 3A4) [µM] | IC50 [7] [µM] | Vd [8] [L/kg] | clearance [9] [mL/min/kg] | half-life [10] [h] | inhibition (Collagenase 3 [11]) [%] | SMILES
7 | > 10 | > 10 | > 10 | > 10 | 0.27 | 0.01 | 65 | > 10 | > 10 | – | – | – | – | Cc1noc(C)c1CCC1CCN(S(=O)(=O)CC2(N(O)C=O)CCN(C(=O)C3CCC3)CC2)CC1
8 | 1.3 | 3.1 | > 10 | 0.94 | 0.069 | 0.0045 | < 2 | – | 3.1 | 2 | 15 | – | – | Cc1cc(F)ccc1CCC1CCN(S(=O)(=O)CC2(N(O)C=O)CCOCC2)CC1
9 | > 10 | > 10 | > 10 | > 10 | 0.45 | 0.013 | 8.5 | – | > 10 | 2 | 18 | 6.3 | – | Cc1nsc(C)c1CCC1CCN(S(=O)(=O)CC2(N(O)C=O)CCOCC2)CC1
10 | > 10 | > 10 | > 10 | > 10 | 0.25 | 0.0097 | 12 | > 10 | > 10 | – | – | – | – | Cc1noc(C)c1CCC1CCN(S(=O)(=O)CC2(N(O)C=O)CCOC(C)(C)C2)CC1 (stereo not drawn)
